Assay results taken from publication PMC3512081 (Journal of immunology (Baltimore, Md. : 1950), 2011).
Where “and” joins values, the source holds several entries; their conditions need not be identical. Equal values may be shown once. Read-outs that look alike come from different tables or passages of the source.

Experiments:
[1] = system: WT and GFP-transduced Hela cells; experiment: 3H-L-tryptophan uptake by IDO negative Hela cells; type: cell-based, human; settings: for effect of excess unlabelled amino acid on 3H-tryptophan uptake: IDO negative Hela cells, high concentration (5mM glycine, histidine, glutamine)
Method in brief: (§1)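 HeLa cells were used untreated, GFP-transduced, human-IDO lentivirus-transduced, or given 1000 U/ml IFNγ for 48 h, and assayed at 90-100% confluence. Preincubated 20-30 min in PBS or choline buffer (pH 7.4). 3H-L-tryptophan was added at 50 pmol/ml, with initial-rate uptake over 3 min at 37°C. Stopped with 20mM L-lysine in ice-cold PBS, then NaOH/SDS lysis and scintillation counting. Competitors: BCH, D/L-Met, 5mM histidine, glycine or glutamine, and titrations. Triplicates, normalized; Student's t-test.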

[2] = system: IDO-transduced (C7) EG7 cells; experiment: 3H-L-tryptophan uptake by IDO positive EG7 cells; type: cell-based, mouse; settings: for tryptophan uptake maintained: 0.05mM, EG7-C7 cells, absence of BCH; for fold lower affinity of the additional transporter versus the first transporter: IDO positive C7 cells, equation based on two independent systems; for effect on tryptophan uptake, inhibitor alone: IDO positive cells
Method in brief: (§2)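 EG7 mouse T lymphoma cells: wild-type, GFP-only lentivirus controls, or an IDO/GFP lentivirus-transduced clone. Cultured 48 h, washed, then held 20-30 min in PBS or sodium-free choline buffer (pH 7.4). 3H-L-tryptophan was added at 50 pmol/ml and incubated a fixed time at 37°C. Uptake was stopped by spinning cells through oil. Competitors: BCH, D- or L-Met titrations, glutamine. Duplicate samples. Ki fitted assuming one or two transport systems.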

[3] = system: IDO-lentivirus transduced or IFN-γ treated Hela cells; experiment: 3H-L-tryptophan uptake by IDO positive Hela cells; type: cell-based, human; settings: for Ki: read-out: Ki for 3H-tryptophan uptake; for effect of excess unlabelled amino acid on 3H-tryptophan uptake: high concentration (5mM glycine, histidine, glutamine)
Method in brief: as §1

[4] = system: EG7 WT and GFP-transduced cells; experiment: 3H-L-tryptophan uptake by IDO negative EG7 cells; type: cell-based, mouse
Method in brief: as §2

[5] = system: IDO induced tryptophan transporter; type: cell-based, human; settings: for effect on tryptophan uptake in the presence of 2.5mM glutamine: IDO positive Hela cells, L-tryptophan at 2mM
Method in brief: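 IFN-γ-treated or human IDO-lentivirus-transduced Hela cells are grown 48h to 90-100% confluence, washed, then preincubated 20-30 min in PBS or choline buffer (pH 7.4). Add 3H-L-tryptophan at 50pmol/ml with competing amino acid and take uptake at 37°C under initial-rate conditions over 3 min. Stop with 20mM L-lysine in ice-cold PBS, lyse in 1% NaOH/0.1% SDS, and count by liquid scintillation.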

histidine uptake = experiment: 14C-histidine uptake; type: cell-based; settings: data not shown
activated human T cells = experiment: Tryptophan uptake by activated human T cells; type: cell-based; settings: preliminary data, not shown
[6] = WT and GFP-transduced Hela cells

NC1(C(=O)O)CC2CCC1C2 (stereo not drawn) [BCH, 2-aminobicyclo-(2,2,1)-heptane-2-carboxylic acid]
effect on 3H-tryptophan uptake [1, 6]: strongly inhibited | Ki ([1]; read-out: Ki for 3H-tryptophan uptake, control Hela cells): 12 µM | effect on transporter-mediated 3H-L-tryptophan uptake ([2]; high concentrations, IDO positive EG7 cells, sodium-free): completely abolished | Ki ([3]; IDO transduced Hela cells): ~300 µM | Ki ([3]; IFN-γ treated Hela cells): ~600 µM | effect on transporter-mediated 3H-L-tryptophan uptake ([4]; high concentrations, EG7-WT and GFP cells, sodium-free): completely abolished | effect on tryptophan uptake in the presence of 2.5mM glutamine [5]: no additional inhibition

CSCC[C@@H](N)C(=O)O [D-Met, D-Methionine]
effect on 3H-tryptophan uptake [1, 6]: strongly inhibited | tryptophan uptake maintained [2]: greater than 40% | fold higher Ki in IDO positive cells than IDO negative cells ([2]; EG7 cells, single uptake system calculation): approximately 10 fold | fold lower affinity of the additional transporter versus the first transporter [2]: 10 fold | Ki ([2]; read-out: Ki calculated based on a single tryptophan uptake system, IDO positive EG7 cells): 100 to 300 µM | inhibition of tryptophan uptake ([4]; 0.05mM, WT and GFP-expressing EG7 cells, absence of BCH): over 80%

N[C@H](Cc1c[nH]c2ccccc12)C(=O)O [D-tryptophan]
effect on tryptophan uptake in the presence of 2.5mM glutamine [5]: minimal inhibition

N[C@@H](Cc1ccc(O)c(O)c1)C(=O)O [L-Dopa, L-3,4-dihydroxyphenylalanine]
effect on tryptophan uptake in the presence of 2.5mM glutamine [5]: inhibited

CSCC[C@H](N)C(=O)O [L-Met, L-methionine]
effect on 3H-tryptophan uptake [1, 6]: strongly inhibited | tryptophan uptake maintained [2]: greater than 40% | fold lower affinity of the additional transporter versus the first transporter [2]: 10 fold | inhibition at 50 µM ([4]; Mus musculus, EG7, read-out: inhibition of tryptophan uptake): > 80%

CNC(C)(C)C(=O)O [MeAIB, methyl-aminoisobutyric acid]
effect on tryptophan uptake, inhibitor alone ([2]; data not shown): minimal effect

CCN1C(=O)C=CC1=O [NEM, N-ethyl maleimide]
effect on tryptophan uptake, inhibitor alone ([2]; data not shown): minimal effect

NC(=O)CC[C@H](N)C(=O)O [glutamine]
effect of excess unlabelled amino acid on 3H-tryptophan uptake [1]: completely inhibited | effect of glutamine alone on tryptophan uptake [1, 6]: completely abolished | tryptophan uptake in the presence of glutamine ([2]; murine EG7-IDO positive cells, data not shown): resistant to inhibition | effect on uptake of 14C-histidine (histidine uptake): inhibited | tryptophan uptake maintained ([3]; 5mM, IDO positive Hela cells): over 50% | fold increase in Ki for IDO positive cells compared with IDO negative controls ([3]; Hela cells): 10 fold | effect of excess unlabelled amino acid on 3H-tryptophan uptake ([3]; IDO positive Hela cells): a proportion of the tryptophan uptake was retained | sensitivity of tryptophan uptake to inhibition (activated human T cells): highly sensitive to inhibition | tryptophan uptake in the presence of glutamine ([4]; WT and GFP-transduced EG7 cells, data not shown): inhibited

NCC(=O)O [glycine]
effect of excess unlabelled amino acid on 3H-tryptophan uptake [1]: no effect | effect of excess unlabelled amino acid on 3H-tryptophan uptake ([3]; IDO positive Hela cells): no effect

N[C@@H](Cc1c[nH]cn1)C(=O)O [histidine]
effect of excess unlabelled amino acid on 3H-tryptophan uptake [1]: completely inhibited | effect on uptake of 14C-histidine (histidine uptake): inhibited | fold increase in Ki for IDO positive cells compared with IDO negative controls ([3]; Hela cells): 10 fold | effect of excess unlabelled amino acid on 3H-tryptophan uptake ([3]; IDO positive Hela cells): a proportion of the tryptophan uptake was retained

N[C@@H](Cc1ccccc1)C(=O)O [phenylalanine]
effect on tryptophan uptake in the presence of 2.5mM glutamine [5]: inhibited | inhibition of tryptophan uptake in the presence of glutamine ([5]; IFN-γ-treated and IDO transduced Hela cells, 2.5mM glutamine): over 50%

N[C@@H](Cc1c[nH]c2ccccc12)C(=O)O [tryptophan, L-tryptophan]
effect of excess unlabelled amino acid on 3H-tryptophan uptake [1]: effectively competed | effect on uptake of 14C-histidine (histidine uptake): inhibited | calculated Ki compared between cell types ([3]; Hela cells, IDO positive versus IDO negative): almost identical | effect of excess unlabelled amino acid on 3H-tryptophan uptake ([3]; IDO positive Hela cells): effectively competed | effect on tryptophan uptake in the presence of 2.5mM glutamine [5]: reduced to baseline | Ki ([5]; read-out: Ki of the induced glutamine-resistant 3H-tryptophan transport, IDO positive tumor cells, 2.5mM glutamine): 2.3 to 4.2 µM and 3 µM

N[C@@H](Cc1ccc(O)cc1)C(=O)O [tyrosine]
effect on tryptophan uptake in the presence of 2.5mM glutamine [5]: little additional effect
